Source: PubChem BioAssay (Sanford-Burnham Center for Chemical Genomics)
Compounds with a hit are over-represented: about 2.3% of the library has one in this group of screens.
CSN inh = blocks human CSN-mediated cullin deneddylation; Purified CSN, SCF-Nedd8-OG deneddylation, fluorescence polarization; inhibition, % at 12.5 µM; 0.38% of 360,000 active;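 active = pattern-corrected inhibition above about 35%, with an unprinted fluorescence ratio check between 0.5 and 1.5, limit read from the data, passing the limit was not always enough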
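Material: human Csn5 produced in HEK293T cells; Input: enzyme 0.24 nM; Reagent: SCFSkp2-Nedd8OG substrate at 10 nM final; Dosing: 12.5 µM compound; Incubation: 90 min reaction at room temperature; Detection: fluorescence polarization of the substrate; Evaluation: % inhibition of substrate cleavage by Csn5; Control set: substrate-only high control, full reaction low control.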
SKN-1 block = inhibitors of C. elegans SKN-1. 0.49% of 360,000 active. C. elegans VP596 Pgst-4::GFP/RFP ratio, acrylamide-induced, 24 h. inhibition, % at 21.8 µM;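 active = interference check ratio from 0.5 to 1.5 plus GFP to RFP signal ratio inhibition reaching or exceeding a fixed threshold, cut at about 30% in these data, passing the limit was not always enough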
SUMO1-SIM PPI = modulators of human SUMO1-mediated protein-protein interactions. P63165. SUMO1 binding to a labelled peptide, TR-FRET, 1 h. inhibition, % at 20 µM. 0.33% of 360,000 active. AID 602429; in the data active = inhibition above about 37%
MT1-MMP act inh = blocks activation of human MT1-MMP; P50281; HT1080 RFP-PRO-GFP cells, GFP/RFP ratio fluorescence, overnight; percent of plate control window, DMSO zero; GFP/RFP ratio change, % at 20 µM; 0.061% of 360,000 active; AID 651647;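 active = GFP/RFP ratio change of at least 30% with cell ATP level not reduced by more than half and red fluorescence within 50% of control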
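Assay system – RFP-PRO-GFP reporter HT1080 cells · Compound dosing – single dose of 20 µM compound, 1% DMSO final · Incubation – overnight compound exposure at 37 °C · Measure – GFP/RFP fluorescence ratio · Benchmarks – DMSO wells and RFP-L50D-GFP cells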
Rpn11 block = inhibitors of human proteasome Rpn11 | 0.59% of 360,000 active | O00487 | human 26S proteasome, Ub4-pepOG fluorescence polarization; 20S core pre-blocked with epoxomicin | AID 588493 | inhibition, % at 20 µM;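 active = inhibition at 20 µM, scaled to each plate's controls, above about 33%, limit read from the data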
DNMT1 block = inhibitors of human DNMT1 | AID 588458 | P26358 | inhibition (reported as % activation of signal), % at 10 µM | 0.83% of 360,000 active | DNMT1 molecular beacon, Hinp1I cleavage, fluorescence; in the data active = inhibition above about 50%
DNMT1 confirm = DNMT1 inhibition confirmation, single concentration | 8% of 2,300 active | inhibition, % at 10 µM | DNMT1 molecular beacon HinP1I cleavage, fluorescence | AID 602385 | shares compounds with DNMT1 block;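 active = average inhibition of at least 30% in the single-concentration confirmation test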
DNMT1 interf = shows spectral interference in the DNMT1 beacon assay; shares compounds with DNMT1 block; 1% of 2,300 active; DNMT1 molecular beacon spectral interference counterscreen, fluorescence 485/520; AID 602387; activation (fluorescence interference), % at 10 µM;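 active = activation of at least 30% at 10 µM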;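 note: DNMT1 catalytic domain with a HinP1I cleavage step and a FAM/dabcyl DNA beacon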
Each line names hits and unclear results; the compound was inactive in the other large screens (follow-up assays come after a bar, where shown).

CCOC(=O)CC(NS(=O)(=O)c1ccc2[nH]cc(C(=O)O)c(=O)c2c1)c1ccc(OCC)c(OC)c1 (stereo not drawn)	DNMT1 block 73 | DNMT1 confirm inactive | DNMT1 interf inactive
Cc1cccc(C)c1NC(=O)C(c1ccccc1)N1CCC(Cc2ccccc2)CC1 (stereo not drawn)	none
Cn1c(C(=O)NCCC2=CCCCC2)cc2c(=O)n3ccccc3nc21	none
CCCCCC(=O)Nc1cccc(C2=NOC3(C2)C[C@@H](C(N)=O)N(C(=O)c2cc([N+](=O)[O-])cc([N+](=O)[O-])c2)C3)c1 (stereo partly drawn)	none
O=C(O)c1cccc(-n2cccc2/C=C2/NC(=O)N(Cc3ccccc3F)C2=O)c1	DNMT1 block 81 | DNMT1 confirm inactive | DNMT1 interf inactive
CN(C)c1cccc(C(=O)OCc2cc(=O)oc3cc(O)ccc23)c1	DNMT1 block 82 | DNMT1 confirm inactive | DNMT1 interf inactive
Cc1cc2c(c(=O)n1Cc1cccnc1)C(Cc1ccccc1)C(C#N)=C(N)O2 (stereo not drawn)	DNMT1 block 56 | DNMT1 confirm inactive | DNMT1 interf inactive
O=c1c2c(nc3nc(Cc4ccccc4)[nH]n13)CCC2	DNMT1 block 61 | DNMT1 confirm inactive | DNMT1 interf inactive
Cc1ccc(Cc2nc(-c3cccnc3)no2)cc1	none
CCc1nc2ccc(C(=O)N(C)Cc3ccccc3)cn2c1N(C)Cc1ccc(OC)cc1	none
C=CCn1c(COc2cccc(C)c2)nnc1SCC(=O)NC(=O)NCc1ccco1	none
CC1=C(C(=O)N(C(C)C)C(C)C)CC(CC(=O)NCCCCc2ccccc2)C(=O)N1Cc1ccc(C(C)(C)C)cc1 (stereo not drawn)	none
CCc1nnc(NC(=O)c2ccc(-c3ccc(Cl)cc3)o2)s1	DNMT1 block 68 | DNMT1 confirm inactive | DNMT1 interf inactive
Cc1ccc(N=C2NC(=O)CS2)cc1	none
CCOC(=O)N1CCC(NC(=O)Cc2ccccc2)CC1	none
O=C(O)CSc1cc(C(=O)c2ccccc2O)cn2c(=O)c3c(-c4ccccc4)csc3nc12	DNMT1 block 59 | DNMT1 confirm inactive | DNMT1 interf inactive
CCCCNC(=O)C1(C)CCN1C(=O)c1cccc(OC(C)=O)c1C (stereo not drawn)	none
NC(=S)NN=Cc1ccc(-c2ccc(S(=O)(=O)Nc3ncccn3)cc2)o1	DNMT1 block 89 | DNMT1 confirm inactive | DNMT1 interf inactive
O=C(Oc1ccc2c(c1)OCO2)c1cc2c(s1)CCC2	DNMT1 block 100.2 | DNMT1 confirm inactive | DNMT1 interf inactive
N#Cc1ccccc1S(=O)(=O)N1CCN(C(=O)c2cc3c(s2)CCC3)CC1	DNMT1 block 56 | DNMT1 confirm inactive | DNMT1 interf inactive
Cc1nc2cc(C(=O)O)ccc2s1	none
COc1cc(CCNC(=O)c2cnn3ccccc23)cc(OC)c1OC	DNMT1 block 80 | DNMT1 confirm inactive | DNMT1 interf inactive
Cc1cc2c(cc1C)-n1nnnc1C(N1CCN(c3ncccc3C#N)CC1)C(=O)N2 (stereo not drawn)	none (no result: Rpn11 block, DNMT1 block)
C=CCN(C(=O)c1csnn1)C(C(=O)NCc1ccccc1)c1ccccc1F (stereo not drawn)	none
